The values below come from ChEMBL document CHEMBL1130003, “Synthesis and ligand binding of nortropane derivatives: N-substituted 2beta-carbomethoxy-3beta-(4'-iodophenyl)nortropane and N-(3-iodoprop-(2E)-enyl)-2beta-carbomethoxy-3beta-(3',4'-disubstituted phenyl)nortropane. New high-affinity and selective compounds for the dopamine transporter” (J Med Chem, 1997).

pKi: −log10 of the molar value. Some results are limits rather than exact numbers.

Assay [1] concerns the target Sodium-dependent dopamine transporter (Rattus norvegicus, UniProt P23977). Put plainly: Displacement of [3H]GBR-12935 from dopamine transporter (DAT) in rat brain membranes. The assay is classed as cell membranes. The essentials:
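Rat striatum crude membranes (100 µg protein) in sodium hydrogenocarbonate buffer pH 7.5 with 0.01% BSA. [3H]GBR-12935 1 nM (Kd 1.6 nM). Competitor 10^-5 to 10^-10 M. Incubation 37 °C, 1 h, then glass fiber filtration, ice-cold wash, beta counting. Nonspecific binding with 10^-6 M mazindol. Run in duplicate. Ki by Cheng-Prusoff.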

Assay [2] concerns the target Norepinephrine transporter (Rattus norvegicus, UniProt Q9WTR4). Put plainly: Displacement of [3H]nisoxetine from norepinephrine transporter (NET) in rat brain membranes. The assay is classed as cell membranes. The essentials: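 Rat frontoparietal cortex crude membranes in 50 mM Tris-HCl pH 7.4, 120 mM NaCl, 5 mM KCl. [3H]nisoxetine 0.5 nM (Kd 1.3 nM). Competitor 10^-5 to 10^-10 M. Incubation 2 °C, 5 h, then filtration, wash, beta counting. Nonspecific binding with 10^-6 M desipramine. Run in duplicate. Ki from IC50 by Cheng-Prusoff.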
Background: In a radioligand displacement assay an active substance lowers the binding of a labelled ligand.

Assay [3] concerns the target Monoamine transporters; serotonin & dopamine (Rattus norvegicus) (UniProt P31652+P23977). Nature of the assay: Selectivity index for serotonin and dopamine transporters. The assay is classed as protein assay.
Assay [4] deals with Monoamine transporters; Norepininephrine & dopamine (Rattus norvegicus) (UniProt P23977+Q9WTR4). Nature of the assay: Selectivity index for norepinephrine and dopamine transporters. The assay is classed as protein assay.
Assay [5] has as its target Sodium-dependent serotonin transporter (Rattus norvegicus, UniProt P31652). Put plainly: Displacement of [3H]- paroxetine from serotonin transporter (5-HTT) in rat brain membranes. The assay is classed as cell membranes. The essentials:
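Rat frontoparietal cortex crude membranes in 50 mM Tris-HCl pH 7.4 with 120 mM NaCl, 5 mM KCl. [3H]paroxetine 0.5 nM (Kd 0.5 nM). Competitor 10^-5 to 10^-10 M. Incubation 22 °C, 1 h, then glass fiber filtration, ice-cold wash, beta counting. Nonspecific binding with 10^-6 M fluvoxamine. Run in duplicate. Ki from IC50 by Cheng-Prusoff.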

Sodium-dependent serotonin transporter, sequence (P31652 whole entry): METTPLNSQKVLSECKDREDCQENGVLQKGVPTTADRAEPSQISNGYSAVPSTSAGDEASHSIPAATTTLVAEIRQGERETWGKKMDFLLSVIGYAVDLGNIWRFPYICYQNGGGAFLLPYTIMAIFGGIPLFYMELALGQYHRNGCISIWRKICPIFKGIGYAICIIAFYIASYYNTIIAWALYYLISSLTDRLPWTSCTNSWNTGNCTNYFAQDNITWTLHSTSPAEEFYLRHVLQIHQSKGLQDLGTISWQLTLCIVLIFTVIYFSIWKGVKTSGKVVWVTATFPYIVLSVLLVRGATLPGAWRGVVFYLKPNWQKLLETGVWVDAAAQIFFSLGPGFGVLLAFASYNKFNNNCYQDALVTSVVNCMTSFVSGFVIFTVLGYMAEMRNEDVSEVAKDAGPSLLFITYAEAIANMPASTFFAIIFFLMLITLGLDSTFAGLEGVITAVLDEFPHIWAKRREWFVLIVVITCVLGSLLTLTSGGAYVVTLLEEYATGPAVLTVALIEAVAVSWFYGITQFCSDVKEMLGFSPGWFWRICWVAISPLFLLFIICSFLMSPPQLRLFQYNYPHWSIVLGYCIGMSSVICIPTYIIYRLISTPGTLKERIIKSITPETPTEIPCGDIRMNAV
Norepinephrine transporter, sequence (Q9WTR4 whole entry): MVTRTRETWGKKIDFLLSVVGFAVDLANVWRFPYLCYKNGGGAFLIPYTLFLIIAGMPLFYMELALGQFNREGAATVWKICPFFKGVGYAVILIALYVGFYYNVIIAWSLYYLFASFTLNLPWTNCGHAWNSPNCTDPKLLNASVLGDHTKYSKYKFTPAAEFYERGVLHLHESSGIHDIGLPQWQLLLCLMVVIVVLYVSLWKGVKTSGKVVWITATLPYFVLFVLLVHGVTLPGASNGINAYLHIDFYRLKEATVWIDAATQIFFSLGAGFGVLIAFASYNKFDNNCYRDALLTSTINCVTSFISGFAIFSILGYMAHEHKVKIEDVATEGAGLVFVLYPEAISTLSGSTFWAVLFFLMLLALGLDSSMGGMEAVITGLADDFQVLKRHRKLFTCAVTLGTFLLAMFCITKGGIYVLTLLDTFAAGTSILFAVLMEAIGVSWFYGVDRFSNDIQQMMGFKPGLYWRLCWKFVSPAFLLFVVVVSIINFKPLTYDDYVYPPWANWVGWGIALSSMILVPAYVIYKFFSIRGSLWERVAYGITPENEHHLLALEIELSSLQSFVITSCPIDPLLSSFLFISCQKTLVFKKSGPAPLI
Sodium-dependent dopamine transporter, sequence (P23977 whole entry): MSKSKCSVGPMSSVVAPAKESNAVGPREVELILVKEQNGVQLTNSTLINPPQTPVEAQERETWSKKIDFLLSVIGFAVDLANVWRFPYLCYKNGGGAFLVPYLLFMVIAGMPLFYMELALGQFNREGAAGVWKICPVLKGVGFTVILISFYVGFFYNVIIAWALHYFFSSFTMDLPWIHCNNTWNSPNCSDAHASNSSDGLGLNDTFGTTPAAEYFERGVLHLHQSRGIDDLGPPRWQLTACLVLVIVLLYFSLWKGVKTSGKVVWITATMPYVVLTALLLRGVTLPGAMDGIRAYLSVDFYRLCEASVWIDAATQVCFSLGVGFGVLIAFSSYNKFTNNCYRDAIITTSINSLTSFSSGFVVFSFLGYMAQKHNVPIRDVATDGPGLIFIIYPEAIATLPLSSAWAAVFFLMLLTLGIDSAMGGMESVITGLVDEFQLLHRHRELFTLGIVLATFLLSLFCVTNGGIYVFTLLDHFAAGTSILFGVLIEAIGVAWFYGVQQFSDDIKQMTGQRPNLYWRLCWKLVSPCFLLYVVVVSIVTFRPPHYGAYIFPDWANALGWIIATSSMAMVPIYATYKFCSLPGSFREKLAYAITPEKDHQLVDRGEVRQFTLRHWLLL
Monoamine transporters; serotonin & dopamine (Rattus norvegicus), sequence (P23977 whole entry, looked up): as the sequence (P23977 whole entry) above
Monoamine transporters; serotonin & dopamine (Rattus norvegicus), sequence (P31652 whole entry, looked up): as the sequence (P31652 whole entry) above

Consider `C#CCN1C2CC[C@@H]1CC(c1ccc(I)cc1)[C@@H]2C(=O)OC` (stereo not given in full), for which the results for the pKi in assay [1], in assay [2] and in assay [5] were 7.85, below 6.00 and 7.00, respectively. Besides, the Selectivity in assay [3] was 7.1; in assay [4], above 71.

For the compound `COC(=O)[C@H]1C(c2ccc(I)cc2)C[C@H]2CCC1N2Cc1ccccc1C` (stereo not given in full), the pKi – broadly, the negative decadic logarithm of the Ki, by convention in mol/L – in assay [1] is 7.03; in assay [2], below 6.00; in assay [5] it was 6.65. The values for the Selectivity in assay [3] and in assay [4] were 2.4 and above 10.6, respectively.

For the compound `CCCc1ccc(C2C[C@H]3CCC([C@H]2C(=O)OC)N3C/C=C/I)cc1` (stereo not given in full), the pKi in assay [1] was 6.30; in assay [2], 6.12; in assay [5], 6.52. The Selectivity in assay [3] came to 0.6; in assay [4], 1.5.

`C=C(Br)CN1C2CC[C@@H]1CC(c1ccc(I)cc1)[C@@H]2C(=O)OC` (stereo not given in full): the pKi is 7.52 in assay [1], below 6.00 in assay [2] and 6.70 in assay [5]. The figures for the Selectivity in assay [3] and in assay [4] were 6.6 and above 33, respectively.

For the compound `COC(=O)[C@@H]1C2CCC(C[C@@H]1c1ccc(C)cc1)N2C/C=C/I` (stereo not given in full), the figures for the pKi in assay [1], in assay [2] and in assay [5] were 7.77, below 6.00 and 6.30, respectively. Besides, the Selectivity in assay [3] is 29.4; in assay [4], above 58.

With `C/C=C/CN1C2CC[C@@H]1CC(c1ccc(I)cc1)[C@@H]2C(=O)OC` (stereo not given in full), the pKi in assay [1] was 7.82; in assay [2], 6.40; in assay [5], 7.12. The Selectivity was found to be 5 in assay [3] and 26.6 in assay [4].

Turning to `COC(=O)[C@@H]1C2CC[C@H](C[C@@H]1c1ccc(I)cc1)N2C`, the pKi in assay [1] is 7.57; in assay [2], 7.10; in assay [5], 8.52. Also, the Selectivity in assay [3] was 0.1; in assay [4], 2.9.

For the compound `COC(=O)[C@@H]1C2CCC(C[C@@H]1c1ccc(Cl)c(Cl)c1)N2C/C=C/I` (stereo not given in full), the negative-log Ki (pKi) in assay [1] is 7.54; in assay [2], 6.30; in assay [5], 7.30. The Selectivity in assay [3] was 1.7; in assay [4] it was 17.2.

Regarding `COC(=O)[C@H]1C(c2ccc(C(C)C)cc2)C[C@H]2CCC1N2C/C=C/I` (stereo not given in full), the values for the pKi in assay [1], in assay [2] and in assay [5] were 6.30, below 6.00 and 6.35, respectively. The Selectivity in assay [3] is 0.9; in assay [4] it was above 2.

Consider `COC(=O)[C@H]1C(c2ccccc2)C[C@H]2CCC1N2C/C=C/I` (stereo not given in full), for which the results for the pKi in assay [1], in assay [2] and in assay [5] were 6.95, below 6.00 and 7.00, respectively. For the same compound, the Selectivity in assay [3] is 0.8; in assay [4] it was above 8.8.

For the compound `COC(=O)[C@@H]1C2CCC(C[C@@H]1c1ccc(I)cc1)N2Cc1ccccc1` (stereo not given in full), the results for the pKi in assay [1], in assay [2] and in assay [5] were 7.38, 6.22 and 7.00, respectively. Besides, the Selectivity was 2.3 in assay [3] and 14.2 in assay [4].

Regarding `COC(=O)[C@H]1C(c2ccc(I)cc2)C[C@H]2CCC1N2C/C=C/I` (stereo not given in full), the pKi is 7.52 in assay [1], 6.53 in assay [2] and 6.02 in assay [5]. The results for the Selectivity in assay [3] and in assay [4] were 32 and 9.8, respectively.
